Reference: ChEMBL document CHEMBL2417509, “Synthesis and biological evaluation of prodigiosene conjugates of porphyrin, estrone and 4-hydroxytamoxifen” (2013)
Activity calls are given as the source filed them. The calls are words filed in the database; no cut-off is given here.

Tests used:
SN12C = test: Cytotoxicity against human SN12C cells after 2 days by sulforhodamine B assay; type: functional; details: 48 h
How it was run: (§1)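 NCI60 multi-dose screen, 59 human tumour lines available. Cells exposed to compound across a 5-log mol/L concentration range for 2 days, then fixed and stained with sulphorhodamine B, optical density read. Growth inhibition calculated against time-zero control and untreated cells. GI50 derived from the dose series, average of two replicates.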

CAKI-1 = test: Cytotoxicity against human CAKI-1 cells after 2 days by sulforhodamine B assay; type: functional; details: CAKI-1, 48 h; how it was run: as §1
ACHN = test: Cytotoxicity against human ACHN cells after 2 days by sulforhodamine B assay; type: functional; details: 48 h; how it was run: as §1
SK-OV-3 = test: Cytotoxicity against human SKOV3 cells after 2 days by sulforhodamine B assay; type: functional; details: SK-OV-3, 48 h; how it was run: as §1
OVCAR-5 = test: Cytotoxicity against human OVCAR5 cells after 2 days by sulforhodamine B assay; type: functional; details: OVCAR-5, 48 h; how it was run: as §1
OVCAR-4 = test: Cytotoxicity against human OVCAR4 cells after 2 days by sulforhodamine B assay; type: functional; how it was run: as §1
OVCAR-3 = test: Cytotoxicity against human OVCAR3 cells after 2 days by sulforhodamine B assay; type: functional; details: OVCAR-3, 48 h; how it was run: as §1
IGROV-1 = test: Cytotoxicity against human IGROV1 cells after 2 days by sulforhodamine B assay; type: functional; details: IGROV-1, 48 h; how it was run: as §1
UACC-257 = test: Cytotoxicity against human UACC257 cells after 2 days by sulforhodamine B assay; type: functional; details: UACC-257, 48 h
How it was run: (§2)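 NCI DTP NCI60 multi-dose screen (59 human tumour lines available). Cells exposed to compound over a 5-log mol/L concentration range for 2 days, then fixed and stained with sulphorhodamine B, with optical density read. Growth inhibition calculated relative to time-zero cells and untreated cells, giving GI50 (half-maximal growth inhibition concentration). Average of two replicates.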

SK-MEL-28 = test: Cytotoxicity against human SK-MEL-28 cells after 2 days by sulforhodamine B assay; type: functional; details: SK-MEL-28, 48 h; how it was run: as §1
MDA-MB-435 = test: Cytotoxicity against human MDA-MB-435 cells after 2 days by sulforhodamine B assay; type: functional; details: MDA-MB-435, 48 h; how it was run: as §1
M14 = test: Cytotoxicity against human M14 cells after 2 days by sulforhodamine B assay; type: functional; details: M14, 48 h; how it was run: as §1
LOX IMVI = test: Cytotoxicity against human LOXIMVI cells after 2 days by sulforhodamine B assay; type: functional; details: 48 h; how it was run: as §1
SNB-75 = test: Cytotoxicity against human SNB75 cells after 2 days by sulforhodamine B assay; type: functional; details: SNB-75, 48 h; how it was run: as §2
SNB-19 = test: Cytotoxicity against human SNB19 cells after 2 days by sulforhodamine B assay; type: functional; details: SNB-19, 48 h; how it was run: as §2
SF-295 = test: Cytotoxicity against human SF295 cells after 2 days by sulforhodamine B assay; type: functional; details: SF-295, 48 h; how it was run: as §1
KM12 = test: Cytotoxicity against human KM12 cells after 2 days by sulforhodamine B assay; type: functional; details: KM12, 48 h; how it was run: as §1
NCI-H522 = test: Cytotoxicity against human NCI-H522 cells after 2 days by sulforhodamine B assay; type: functional; details: NCI-H522, 48 h; how it was run: as §1
COLO 205 = test: Cytotoxicity against human COLO205 cells after 2 days by sulforhodamine B assay; type: functional; details: COLO 205, 48 h; how it was run: as §1
HOP-92 = test: Cytotoxicity against human HOP92 cells after 2 days by sulforhodamine B assay; type: functional; details: HOP-92, 48 h; how it was run: as §1
A549 = test: Cytotoxicity against human A549/ATCC cells after 2 days by sulforhodamine B assay; type: functional; details: A549, 48 h; how it was run: as §1
RPMI-8226 = test: Cytotoxicity against human RPMI8226 cells after 2 days by sulforhodamine B assay; type: functional; details: RPMI-8226, 48 h; how it was run: as §1
MOLT-4 = test: Cytotoxicity against human MOLT4 cells after 2 days by sulforhodamine B assay; type: functional; details: MOLT-4, 48 h; how it was run: as §1
K562 = test: Cytotoxicity against human K562 cells after 2 days by sulforhodamine B assay; type: functional; details: K562, 48 h; how it was run: as §1
HL-60(TB) = test: Cytotoxicity against human HL-60(TB) cells after 2 days by sulforhodamine B assay; type: functional; details: HL-60, 48 h
How it was run: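 NCI60 multi-dose screen: cells exposed to compound over a 5-log mol/L concentration range for 2 days, then fixed and stained with sulphorhodamine B and optical density read. Growth inhibition calculated relative to time-zero control and untreated cells; GI50 reported as average of two replicates.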

CCRF-CEM = test: Cytotoxicity against human CCRF-CEM cells after 2 days by sulforhodamine B assay; type: functional; details: 48 h; how it was run: as §1
MCF7 = test: Cytotoxicity against human ER positive MCF7 cells assessed as cell viability at 1 uM after 72 hrs by MTT assay; type: functional, cell-based
How it was run: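 Lines kept in DMEM with 10% fetal bovine serum and 1% penicillin/streptomycin at 37 °C, 5% CO2. Compound applied at 1 µM for 72 h, then standard MTT reduction read-out. Viability given as mean percentage of formazan formed by treated cells relative to mock-treated cells (0.1% DMSO). Run in quadruplicate, standard error, Student's t-test.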

T47D = test: Cytotoxicity against human T47D cells after 2 days by sulforhodamine B assay; type: functional; details: 48 h; how it was run: as §2
DU-145 = test: Cytotoxicity against human DU145 cells after 2 days by sulforhodamine B assay; type: functional; details: DU-145, 48 h; how it was run: as §1
[1] = read-out: LC50 (the source's name)

In the case of `CC/C(=C(/c1ccc(OCCN(C)C)cc1)c1ccc(OC(=O)CCCCCCCCC(=O)C2=C(C)/C(=C/c3[nH]c(-c4ccc[nH]4)cc3OC)N=C2C)cc1)c1ccccc1`, the GI50 (SN12C) is reported as 7.59 µM, the TGI (SN12C) is reported as > 100 µM and the CC50 (SN12C; [1]) is reported as > 100 µM. The GI50 (CAKI-1) was 6.92 µM, the LC50 (concentration killing 50% of the cells present at time zero) (CAKI-1) was > 100 µM and the TGI (CAKI-1) was > 100 µM. For the same compound, the GI50 (ACHN) was 7.76 µM, the LC50 (concentration killing 50% of cells) (ACHN) was > 100 µM and the TGI (ACHN) was > 100 µM. The GI50 (SK-OV-3) was > 100 µM, the LC50 (concentration killing 50% of starting cells) (SK-OV-3) was > 100 µM and the TGI (SK-OV-3) was > 100 µM. For the same compound, the GI50 (OVCAR-5) was > 100 µM, the LC50 (OVCAR-5) was > 100 µM and the TGI (OVCAR-5) was > 100 µM. The Activity (OVCAR-4) was “inactive”, the LC50 (concentration killing 50% of cells) (OVCAR-4; OVCAR-4, 48 h) was > 100 µM and the TGI (OVCAR-4; OVCAR-4, 48 h) was > 100 µM. The GI50 (OVCAR-3) was 11 µM, the LC50 (OVCAR-3) was > 100 µM and the TGI (OVCAR-3) was > 100 µM. The GI50 (IGROV-1) was 22.9 µM, the LC50 (IGROV-1) was > 100 µM and the TGI (IGROV-1) was > 100 µM. For the same compound, the GI50 (UACC-257) was 63.1 µM, the TGI (UACC-257) was > 100 µM and the CC50 (UACC-257; [1]) was > 100 µM. For the same compound, the GI50 (SK-MEL-28) was 43.6 µM, the LC50 (SK-MEL-28) was > 100 µM and the TGI (SK-MEL-28) was > 100 µM. For the same compound, the GI50 (MDA-MB-435) was 4.57 µM, the TGI (MDA-MB-435) was > 100 µM and the CC50 (MDA-MB-435; [1]) was > 100 µM. For the same compound, the GI50 (M14) was 2.14 µM, the TGI (M14) was 4.47 µM and the CC50 (M14; [1]) was 9.33 µM. It also gave a GI50 (LOX IMVI) of 2.34 µM, an LC50 (LOX IMVI) of 27.5 µM and a TGI (LOX IMVI) of 5.89 µM. For the same compound, the GI50 (SNB-75) was 4.17 µM, the LC50 (concentration killing 50% of starting cells) (SNB-75) was > 100 µM and the TGI (SNB-75) was > 100 µM. The GI50 (SNB-19) was 6.31 µM, the TGI (SNB-19) was > 100 µM and the CC50 (SNB-19; [1]) was > 100 µM. For the same compound, the GI50 (SF-295) was 10.7 µM, the LC50 (SF-295) was > 100 µM and the TGI (SF-295) was 61.7 µM. The GI50 (KM12) was 5.25 µM, the LC50 (KM12) was > 100 µM and the TGI (KM12) was > 100 µM. For the same compound, the GI50 (NCI-H522) was 21.4 µM, the LC50 (NCI-H522) was > 100 µM and the TGI (NCI-H522) was > 100 µM. The GI50 (COLO 205) was 8.13 µM, the LC50 (concentration killing 50% of cells) (COLO 205) was > 100 µM and the TGI (COLO 205) was 77.6 µM. For the same compound, the GI50 (HOP-92) was 1.95 µM, the CC50 (HOP-92; [1]) was > 100 µM and the GI50 (A549) was 4.17 µM. For the same compound, the LC50 (concentration giving 50% net cell kill) (A549) was > 100 µM, the TGI (A549) was > 100 µM and the GI50 (RPMI-8226) was 3.72 µM. The LC50 (concentration killing 50% of cells present at time zero) (RPMI-8226) was > 100 µM, the TGI (RPMI-8226) was > 100 µM and the GI50 (MOLT-4) was 5.13 µM. For the same compound, the TGI (MOLT-4) was > 100 µM, the CC50 (MOLT-4; [1]) was > 100 µM and the GI50 (K562) was 4.57 µM. For the same compound, the LC50 (concentration killing 50% of cells) (K562) was > 100 µM, the TGI (K562) was > 100 µM and the GI50 (HL-60(TB)) was 12.3 µM. The TGI (HL-60(TB)) was > 100 µM, the CC50 (HL-60(TB); [1]) was > 100 µM and the GI50 (CCRF-CEM) was 0.76 µM. The TGI (CCRF-CEM) was > 100 µM, the CC50 (CCRF-CEM; [1]) was > 100 µM and the Activity (MCF7) was “inactive”. For the same compound, the GI50 (T47D) was 3.55 µM, the LC50 (concentration killing 50% of cells) (T47D) was > 100 µM and the TGI (T47D) was > 100 µM. The GI50 (DU-145) was 8.13 µM, the LC50 (concentration killing 50% of starting cells) (DU-145) was > 100 µM and the TGI (DU-145) was > 100 µM.
